Results: ChEMBL document CHEMBL1152725, “New potent imidazoisoquinolinone derivatives as anti-Trypanosoma cruzi agents: biological evaluation and structure-activity relationships” (Bioorg Med Chem, 2009)
pIC50: −log10 of the molar value. Converted amounts (≈) assume the structure as drawn. The source made the active and inactive calls. The rule behind the calls is not given here.

Columns and labels:
[1] = Selectivity index, ratio of IC50 for human HeLa cells to IC50 for Trypanosoma cruzi Tulahuen 2 epimastigotes; format: toxicity, cell-based; conditions: HeLa cells versus Trypanosoma cruzi Tulahuen 2 epimastigotes, read-out: Ratio IC50
Procedure, shortened: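 Selectivity index is the HeLa IC50 divided by the IC50 against T. cruzi Tulahuen 2 epimastigotes (5-day growth assay).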

HeLa = test: Cytotoxicity against human HeLa cells after 24 hrs by MTT assay; format: cell-based
Procedure, shortened: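 HeLa cells were kept in DMEM with 10% FBS, penicillin and streptomycin at 37 °C and 5% CO2. Cells were seeded, and after 48 h compound was added at 4, 20 or 100 µM for 24 h. After PBS washes, cells got MTT at 0.5 mg/mL final for 4 h at 37 °C. Formazan was dissolved in isopropanol/HCl and read at 570 nm after blank subtraction. Survival is % of control, with ≥3 repeats of four samples each.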

DNA = test: Binding affinity to calf thymus DNA at a DNA-drug molar ratio of 5:1 after 24 hrs by UV spectroscopy; format: nucleic-acid assay; conditions: Bos taurus
Procedure, shortened: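 Calf thymus DNA was prepared in 10 mM Tris–HCl pH 7.4. Compound (2 × 10⁻⁵ M, from an ethanol stock diluted with water) was mixed 1:1 by volume with the DNA solution at a 5:1 DNA-drug ratio. The mixture was rotated slowly for 24 h. UV absorbance area at maximal absorbance was compared (a24/a0), where 1 means no affinity and 0 means fully bound.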

Trypanosoma cruzi = test: Antitrypanosomal activity against Trypanosoma cruzi Tulahuen 2 epimastigotes after 5 days; format: functional, organism-based; conditions: Tulahuen 2, 120 h
Procedure, shortened: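 T. cruzi Tulahuen 2 epimastigotes were grown axenically at 28 °C in BHI-tryptose with 5% FCS. Stationary-phase (5-day) cells were inoculated at 1 × 10⁶ cells/mL, with DMSO ≤0.4% final. Cultures ran 5 days with or without compound, first as a 25 µM screen and then at increasing concentrations. IC50 is the concentration halving this ratio.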

[2] = test system: Trypanosoma brucei rhodesiense; test: Antiparasitic activity against Trypanosoma brucei rhodesiense; format: functional, organism-based
Leishmania donovani = test: Antiparasitic activity against Leishmania donovani; format: functional, organism-based
Plasmodium falciparum = test: Antiparasitic activity against Plasmodium falciparum K1; format: functional, organism-based
L6 = test: Cytotoxicity against rat L6 cells; format: cell-based
Leishmania infantum = test: Antiparasitic activity against Leishmania infantum; format: functional, organism-based
Onchocerca gutturosa [3] = test: Antiparasitic activity against Onchocerca gutturosa assessed as inhibition of MTT formazan formation; format: functional; design: scale not given: the % may be the effect or the level left
Onchocerca gutturosa [4] = test: Antiparasitic activity against Onchocerca gutturosa assessed as reduction in motility after 120 hrs; format: functional; design: scale not given: the % may be the effect or the level left

| SMILES | selectivity ratio [1] | pIC50 (HeLa) | Activity (DNA) | pIC50 (Trypanosoma cruzi) | IC50 [2] [µg/mL] | Activity (Leishmania donovani) | IC50 (Plasmodium falciparum) [µg/mL] | IC50 (L6) [µg/mL] | IC50 (Leishmania infantum) [µg/mL] | Activity (Onchocerca gutturosa [3]) [%] | Activity (Onchocerca gutturosa [4]) [%] |
| --- | --- | --- | --- | --- | --- | --- | --- | --- | --- | --- | --- |
| COc1ccc(NC(=S)c2c3n(c(=O)c4ccccc24)CCN3)cc1 | 1.7 | 4.66 | 0.8 | 4.91 |  |  |  |  |  |  |  |
| Cc1cccc(NC(=S)c2c3n(c(=O)c4ccccc24)CCN3)c1 |  | < 4.28 | 0.8 | 4.70 |  |  |  |  |  |  |  |
| Cc1ccc(C(=O)Nc2ccc(S(=O)(=O)O)c3cc(S(=O)(=O)O)cc(S(=O)(=O)O)c23)cc1NC(=O)c1cccc(NC(=O)Nc2cccc(C(=O)Nc3cc(C(=O)Nc4ccc(S(=O)(=O)O)c5cc(S(=O)(=O)O)cc(S(=O)(=O)O)c45)ccc3C)c2)c1 [SURAMIN] |  |  |  |  | 0.13 (≈ 0.1 µM) |  |  |  |  |  |  |
| O=C(Nc1ccccc1)c1c2n(c(=O)c3ccccc13)CCN2 |  | < 4.00 | 0.8 | 4.52 | > 19.5 | inactive | > 19.5 | > 19.6 | > 19.5 |  |  |
| O=c1c2ccccc2c(C(=S)Nc2ccccc2)c2[nH]c3ccccc3n12 | 15 | 4.01 | 0.8 | 5.19 | > 22.7 | inactive | > 19.5 | > 22.8 | > 19.5 |  |  |
| O=c1c2ccccc2cc2n1CCN2 |  | < 4.00 | 0.8 | < 4.60 | 1.2 (≈ 6.44 µM) | inactive | > 10 | > 100 | > 20.7 | 0 | 14.29 |
| CN1CCN(C(=S)Nc2ccc(Nc3ccc([N+](=O)[O-])cc3)cc2)CC1 [AMOCARZINE] |  |  |  |  |  |  |  |  |  | 48.57 | 85.71 |
| O=c1c2ccccc2c(C(=S)Nc2ccc(Cl)cc2)c2n1CCN2 | > 180 | < 4.05 | 0.8 | 6.30 | > 22.7 | inactive | > 22.7 | > 22.8 | > 22.7 |  |  |
| O=c1c2ccccc2c(C(=S)Nc2ccccn2)c2n1CCN2 |  | < 4.00 | 0.8 | 4.52 |  |  |  |  |  |  |  |
| CC/C(=C(\c1ccccc1)c1ccc(OCCN(C)C)cc1)c1ccccc1 [TAMOXIFEN] |  |  |  |  |  |  |  | 4.9 (≈ 13.2 µM) |  |  |  |
| O=c1c2ccccc2cc2[nH]c3ccccc3n12 |  | < 4.00 | 0.85 | < 4.60 |  |  |  |  |  |  |  |
| O=c1c2ccccc2c(C(=S)NCc2ccc(Cl)cc2)c2n1CCN2 |  | < 4.05 | 0.8 | 4.46 |  |  |  |  |  |  |  |
| CC1CS(=O)(=O)CCN1/N=C/c1ccc([N+](=O)[O-])o1 (stereo not given) [NIFURTIMOX] | 1.5 | 4.92 |  |  |  |  |  |  |  |  |  |
| O=c1c2ccccc2c(C(=S)Nc2ccccc2)c2n1CCN2 | > 33 | < 4.00 | 0.8 | 5.52 |  |  |  |  |  |  |  |
| O=c1c2ccccc2c(C(=S)Nc2cccc3ccccc23)c2n1CCN2 |  |  | 0.8 | 4.60 |  |  |  |  |  |  |  |
| Cc1ccc(NC(=S)c2c3n(c(=O)c4ccccc24)CCN3)cc1 | > 100 | < 4.00 | 0.8 | 6.00 |  |  |  |  |  |  |  |
| CC(=O)N1CCn2c1c(C(=S)Nc1ccccc1)c1ccccc1c2=O |  |  | 0.8 | 4.37 |  |  |  |  |  |  |  |
